M4 antag – human M4 muscarinic receptor antagonists, primary screen, CHO cells, Fluo-8 calcium fluorescence; Muscarinic acetylcholine receptor M4 (Homo sapiens), P08173; CHO-hM4 cells, ACh EC80; inhibition, % at 3 µM; 360,000 compounds, 0.73% hits; AID 624125, 2012;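 active means inhibition above its plate's cutoff, the mean inhibition of sample wells plus 3 SD, cut at about 27% in these data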;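 further: 0% = acetylcholine EC80 with DMSO and 100% = DMSO without agonist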
CHRM5 PAM – human M5 muscarinic receptor positive allosteric modulators, primary screen, CHO-K1 cells, Fluo-8 calcium fluorescence | activation, % at 3 µM | Muscarinic acetylcholine receptor M5 (Homo sapiens), P08912 | CHO-K1 hM5, ACh EC20 PAM; 0% = ACh EC20, 100% = ACh EC100 | 360,000 compounds, 0.3% hits | AID 624038, 2012;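 active means activation above the run cutoff, the mean activation of all test compounds plus 3 SD, cut at about 18% in these data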
Target sequence (P08912 whole entry, looked up): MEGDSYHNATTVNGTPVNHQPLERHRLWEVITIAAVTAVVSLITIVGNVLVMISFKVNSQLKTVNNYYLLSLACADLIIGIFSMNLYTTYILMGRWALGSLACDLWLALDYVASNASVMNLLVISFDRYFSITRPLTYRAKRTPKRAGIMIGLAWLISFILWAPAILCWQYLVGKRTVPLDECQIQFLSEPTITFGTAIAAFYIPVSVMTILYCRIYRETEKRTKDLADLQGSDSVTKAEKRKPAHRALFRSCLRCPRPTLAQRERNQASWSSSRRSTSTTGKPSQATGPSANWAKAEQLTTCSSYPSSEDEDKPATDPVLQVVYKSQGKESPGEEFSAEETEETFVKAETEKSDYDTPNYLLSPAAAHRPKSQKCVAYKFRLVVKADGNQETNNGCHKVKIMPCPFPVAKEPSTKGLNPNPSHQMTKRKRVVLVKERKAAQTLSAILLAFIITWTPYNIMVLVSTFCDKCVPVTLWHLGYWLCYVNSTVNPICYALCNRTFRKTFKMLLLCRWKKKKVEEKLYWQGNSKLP
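system = human M5 receptor in CHO-K1 cells | reagent = EC20 acetylcholine as agonist stimulus | compound dosing = single-point, 3 µM nominal | incubation = Fluo-8 loading 80 min at 37 °C plus 30 min room temperature | detection = Fluo-8 calcium dye fluorescence, kinetic read | benchmarks = low control EC20 acetylcholine (0%), high control EC100 acetylcholine (100%)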
CHRM5 agonist – human M5 muscarinic receptor agonists, primary screen, CHO-K1 cells, Fluo-8 calcium fluorescence | activation, % at 3 µM | 360,000 compounds, 0.19% hits | Muscarinic acetylcholine receptor M5 (Homo sapiens), P08912 | CHO-K1 hM5 cells; 0% DMSO wells, 100% maximal acetylcholine response;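 active means activation above the run's mean over test compounds plus 3 SD, cut at about 23% in these data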;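 further: signal is peak over basal fluorescence ratio across the kinetic read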
CHRM4 PAM – human M4 muscarinic receptor positive allosteric modulators, primary screen, CHO-K1 cells, Fluo-8 calcium fluorescence; 360,000 compounds, 0.4% hits; Muscarinic acetylcholine receptor M4 (Homo sapiens), P08173; CHO-K1 hM4/Gqi5, ACh EC20; 0% = ACh EC20, 100% = maximal ACh; activation, % at 3 µM;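 active means activation above its plate's cutoff, the mean activation of sample wells plus 3 SD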
CHRM4 agonist – human M4 muscarinic receptor agonists, primary screen, CHO-K1 cells, Fluo-8 calcium fluorescence. Muscarinic acetylcholine receptor M4 (Homo sapiens), P08173. CHO-K1 hM4/Gqi5; vehicle 0%, full acetylcholine response 100%. activation, % at 3 µM. 360,000 compounds, 0.14% hits. AID 624127, 2012;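 active means activation above the run mean over all test wells plus 3 SD, cut at about 32% in these data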;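 further: peak over basal fluorescence ratio per well then scaled between controls; 0% = DMSO wells and 100% = acetylcholine at EC100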
M5 antag – human M5 muscarinic receptor antagonists, primary screen, CHO cells, Fluo-8 calcium fluorescence; Muscarinic acetylcholine receptor M5 (Homo sapiens), P08912; CHO-hM5 cells, ACh EC80; inhibition, % at 3 µM; 360,000 compounds, 0.59% hits;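 active means inhibition above a per-plate cutoff, the mean of that plate's test compounds plus 3 SD, cut at about 27% in these data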;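 further: 0% = acetylcholine EC80 with DMSO and 100% = DMSO without agonist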
The depositor's hits bear a star. Only some compounds are listed: those with a hit (about 1.8% of all), similar ones and a draw of the others.

SMILES	M4 antag	CHRM5 PAM	CHRM5 agonist	CHRM4 PAM	CHRM4 agonist	M5 antag
O=C(O)CCCCCN1C(=O)/C(=C/c2cn(-c3ccccc3)nc2-c2cccs2)SC1=S	4	3	4	-1	1	6
Cc1ccc(C(=O)c2coc3cc([N+](=O)[O-])c(O)c([N+](=O)[O-])c23)cc1	-2	-4	-2	31*	-1	7
CCCOc1ccc(C(=O)N2CCCC2C(=O)O)cc1 (centres undefined)	-6	-2	2	19*	3	-3
C[C@H](CO)N1C[C@H](C)[C@@H](CN(C)S(=O)(=O)c2ccccc2)Oc2c(NC(=O)Nc3ccc4c(c3)OCO4)cccc2C1=O	-18	-2	-1	-5	9	-3
Cc1cc2nc(-c3ccc(Cl)cc3)c(CC(C)(C)C)n2c(C)c1Br	-13	-9	1	0	1	-4
CC1CCc2nc3ccc(S(=O)(=O)N4CCC(C(=O)NC(C)c5ccccc5)CC4)cc3c(C(=O)O)c2C1 (centres undefined)	9	-5	-4	0	0	15
COc1ccccc1NC(=O)c1cc2c(=O)n(C)c3ccccc3c2n1C	54*	-17	-3	-22	10	15
Nc1nnc(SCC(=O)Nc2cccnc2Cl)s1	5	-2	2	23*	2	-1
O=C(NCc1cccnc1)c1cccc(S(=O)(=O)N2CCOCC2)c1	9	31*	4	12	1	3
O=C(NC(=O)N1CCN(C(c2ccccc2)c2ccccc2)CC1)c1ccccc1	30*	-31	-16	-35	0	16
CCCNC(=O)C(Cc1ccccc1F)NC(=O)c1ccc(C#N)cc1 (centres undefined)	-11	5	-1	6	2	3
CCOC(=O)c1ccc(NC(=S)N2CCSC2c2ccc(Cl)cc2)cc1 (centres undefined)	28*	8	35*	-3	61*	15
Cc1ccc(S(=O)(=O)N2CCN(S(C)(=O)=O)C2C)cc1 (centres undefined)	-27	1	-1	16	0	-7
Cc1ccc(-c2csc(NC(=O)c3cc([N+](=O)[O-])ccc3N3CCOCC3)n2)cc1	1	0	-3	3	0	8
CC(C)(CO)NCC(=O)Nc1cc(C(F)(F)F)cc(NC(=O)CNC(C)(C)CO)c1Cl	6	1	-1	21*	1	4
CC(C)(C)c1ccc(Cn2nc(CC(=O)O)c3ccccc3c2=O)cc1	-6	21*	3	12	0	-22
CC1CC(=O)N(CC(=O)NCc2ccc(F)cc2)c2ccccc2S1(=O)=O (centres undefined)	8	-2	-3	-2	1	-4
CN1C(=O)c2c(C(=O)Nc3ccc(Oc4ccncc4)cc3)[nH]c(-c3ccccc3)c2C1=O	-7	-3	9	2	1	3
c1ccc(-n2ncc3c(NCC4CCCO4)ncnc32)cc1 (centres undefined)	-1	-17	-5	-4	4	15
CC1(C)Cc2c(cnn2-c2ccc(F)cc2)C(NC(=O)CCCN2CCCCC2=O)C1 (centres undefined)	3	2	4	-3	0	-8
COc1cccc2c1cc1c(=O)n(CC(=O)N3CCC(C)CC3)nc(C)n12	-1	15	2	8	1	-26
Cc1c(O)c(S(=O)(=O)c2ccccc2)c(=O)n(-c2ccccc2)c1-c1ccccc1	27*	0	-3	10	1	4
O=S(=O)(Nc1nc2ccccc2[nH]1)c1ccccc1	19	-18	-7	-20	0	8
O=S(=O)(c1cccc(F)c1)N1CCN(c2nc(-c3cccnc3)nc3ccccc23)CC1	-3	-5	3	-1	6	8
c1ccc2c(c1)ccc1ncccc12	5	0	-3	21*	2	5
SMILES	M4 antag	CHRM5 PAM	CHRM5 agonist	CHRM4 PAM	CHRM4 agonist	M5 antag
COc1cccc(C(C(=O)NC2CCCC2)N(C(=O)c2ccco2)c2ccc(NC(C)=O)cc2)c1OC (centres undefined)	-9	-1	-4	21*	2	12
Cc1c(CCOC(=O)c2ccc(Cl)cc2Cl)sc[n+]1CC(=O)c1ccccc1	44*	-46	-7	-12	11	45*
Cc1cc(C(F)F)n2nc(C(=O)Nc3cc(C)on3)nc2n1	4	5	-1	28*	1	-11
COC(=O)C1=CN(c2ccc(OC)cc2)C=C(C(=O)OC)C1c1ccc([N+](=O)[O-])cc1	-9	11	-7	20*	0	-3
Cc1cc(N2C(=O)c3ccc(C(=O)Nc4ccccc4O)cc3C2=O)no1	-2	-5	-5	2	0	28*
Cc1ccc(C(=O)NC(C)c2ccc(F)cc2)cc1 (centres undefined)	1	-3	-4	6	0	7
O=C1NC(=S)N/C1=C\c1ccc(N2CCOCC2)cc1	4	-2	1	-3	0	7
Cc1cccc(Nc2nc(NCC3CCCO3)nc(N)c2[N+](=O)[O-])c1 (centres undefined)	15	7	-2	24*	2	16
O=C(C1=C[C@@H](c2coc3ccccc3c2=O)C[C@@H](OCCCCO)O1)N1CCN(Cc2ccccc2)CC1	-5	-9	3	-1	9	-2
Cc1ccc(CNS(=O)(=O)c2ccc(-n3cnnn3)c(C)c2)cc1	-5	-7	1	-6	6	16
O=C(CN1CCN(c2ccc(O)cc2)CC1)NC(=O)NCc1ccco1	-14	19*	0	11	1	-8
O=C(Nc1ccc([N+](=O)[O-])cc1)Nc1ccc(OC(F)F)c(Cl)c1	17	-19	8	-13	11	33*
NC(Cc1ccc(C(F)(F)F)cc1)c1csc(Nc2ncccn2)n1 (centres undefined)	-7	-1	8	-4	13	-2
Cc1ccccc1OCC(=O)OCC(=O)c1ccc[nH]1	10	-2	-1	6	0	3
COc1ccccc1CC(=O)Nc1ccc(S(=O)(=O)N(C)C2CCN(C)CC2)cc1	1	7	-5	8	1	8

Bioassay records deposited in PubChem by The Scripps Research Institute Molecular Screening Center.
